Measurements reported in ChEMBL document CHEMBL3259592, “Synthesis and structure-activity relationship of dihydrobenzofuran derivatives as novel human GPR119 agonists” (Bioorg Med Chem Lett, 2014).
The source made the active and inactive calls. The calls are words filed in the database; no cut-off is given here.

Legend:
[1] = target: T1, Glucose-dependent insulinotropic receptor (Homo sapiens, UniProt Q8TDV5); test: Agonist activity at human GPR119 expressed in HEK293 cells co-expressing Flp-In-T-Rex assessed as cAMP accumulation after 60 mins; assay type: functional, cell-based
T1 sequence (Q8TDV5 whole entry): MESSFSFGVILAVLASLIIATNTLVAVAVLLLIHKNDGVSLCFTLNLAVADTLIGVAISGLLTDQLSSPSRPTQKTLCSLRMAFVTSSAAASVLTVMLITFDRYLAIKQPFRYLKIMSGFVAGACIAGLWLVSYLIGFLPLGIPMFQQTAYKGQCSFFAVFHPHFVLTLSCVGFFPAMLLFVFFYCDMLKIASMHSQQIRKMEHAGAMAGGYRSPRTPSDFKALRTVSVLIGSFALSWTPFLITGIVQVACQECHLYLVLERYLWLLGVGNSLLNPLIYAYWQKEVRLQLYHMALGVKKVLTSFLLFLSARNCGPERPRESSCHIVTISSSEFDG
Procedure, shortened: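 Tetracycline-inducible human GPR119 cell line, plated at 7.5 × 10⁵ cells/well 24 h before assay in DMEM with 10% FBS and 1 ng/ml tetracycline. Medium was then swapped for PBS assay buffer containing 25 mM HEPES (pH 7.4), 12 mM glucose, 0.01% FAF-BSA and 0.1 mM IBMX. Cells were exposed to compound for 60 min, then lysed. cAMP was read by enzyme fragment complementation fluorescence; EC50 and Emax reported.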

[2] = target: T2, Glucose-dependent insulinotropic receptor (Homo sapiens) (UniProt Q8TDV5); test: Intrinsic activity at human GPR119 expressed in HEK293 cells co-expressing Flp-In-T-Rex assessed as cAMP accumulation after 60 mins relative to propan-2-yl 4-({6-[(2-fluoro-4-methanesulfonylphenyl)amino]pyrimidin-4-yl}oxy)piperidine-1-carboxylate; assay type: functional, cell-based
T2 sequence (whole entry): T1 sequence (Q8TDV5 whole entry)
Procedure, shortened: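 Tetracycline-inducible human GPR119 cells plated 7.5 × 10⁵/well 24 h ahead in growth medium (DMEM, 10% FBS) with 1 ng/ml tetracycline. Compound exposure 60 min, then lysis; cAMP read by enzyme fragment complementation fluorescence. EC₅₀ and Emax derived.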

[3] = target: Glucose-dependent insulinotropic receptor (Homo sapiens) (UniProt Q8TDV5); test: Agonist activity at human GPR119 expressed in HEK293 cells co-expressing Flp-In-T-Rex assessed as cAMP accumulation after 60 mins
[4] = Metabolic stability in human liver microsomes assessed as compound remaining after 10 mins; assay type: ADME; settings: read-out: Stability
[5] = Metabolic stability in mouse liver microsomes assessed as compound remaining after 10 mins; assay type: ADME; settings: read-out: Stability
[6] = Aqueous solubility of the compound at pH 6.5; assay type: physicochemical
[7] = Permeability of the compound by PAMPA; assay type: physicochemical
[8] = target: T3, Nuclear receptor subfamily 1 group I member 2 (Homo sapiens, UniProt O75469); test: Transactivation of PXR (unknown origin)
T3 sequence (O75469 whole entry): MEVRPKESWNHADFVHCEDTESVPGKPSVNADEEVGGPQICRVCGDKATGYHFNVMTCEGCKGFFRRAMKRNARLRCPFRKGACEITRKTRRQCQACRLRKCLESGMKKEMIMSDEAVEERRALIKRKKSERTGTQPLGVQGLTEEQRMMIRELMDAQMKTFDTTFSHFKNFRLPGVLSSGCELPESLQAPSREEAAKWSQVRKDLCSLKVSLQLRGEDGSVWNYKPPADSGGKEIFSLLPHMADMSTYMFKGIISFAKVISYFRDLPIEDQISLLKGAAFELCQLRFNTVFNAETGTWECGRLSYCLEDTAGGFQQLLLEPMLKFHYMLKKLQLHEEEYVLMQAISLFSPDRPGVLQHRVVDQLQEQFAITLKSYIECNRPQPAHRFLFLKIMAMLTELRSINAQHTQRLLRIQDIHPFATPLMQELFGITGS

[9] = Inhibition of CYP450 (unknown origin); assay type: ADME; settings: human

Row | EC50 [1] [µM] | Emax [2] [%] | Activity [3] | remaining at 10 min [4] [%] | remaining at 10 min [5] [%] | solubility ([6]; buffer) | solubility ([6]; aqueous, read-out: solubility) [µg/mL] | permeability [7] | Activity [8] | inhibition (INH) [9] | Structure (SMILES)
1 | 0.521 | 88 | Active | – | – | – | – | – | – | – | CCCS(=O)(=O)N1CC=C(c2ccc3c(c2)CC(C2CCN(Cc4ccccc4)CC2)O3)CC1 (racemic)
2 | 0.103 | 61 | Active | 10 | 12 | – | – | – | – | – | CCCS(=O)(=O)N1CC=C(c2ccc3c(c2)CC(C2CCN(C(=O)OC(C)C)CC2)O3)CC1 (racemic)
3 | 1 | 43 | Active | – | – | – | – | – | – | – | CCCS(=O)(=O)N1CC=C(c2ccc3c(c2)CC(C2CCN(S(=O)(=O)CCC)CC2)O3)CC1 (racemic)
4 | 0.051 | 56 | Active | – | – | – | – | – | – | – | CCCS(=O)(=O)N1CC=C(c2ccc3c(c2)CC(C2CCN(C(=O)OC4CCCCC4)CC2)O3)CC1 (racemic)
5 | 0.078 | 88 | Active | 48 | 45 | – | – | – | – | – | CCCS(=O)(=O)N1CC=C(c2ccc3c(c2)CC(C2CCN(c4ncc(Cl)cn4)CC2)O3)CC1 (racemic)
6 | 0.014 | 118 | Active | 58 | – | Insoluble | – | – | – | – | CCCS(=O)(=O)N1CC=C(c2ccc3c(c2)CC(C2CCN(c4ncc(C(F)(F)F)cn4)CC2)O3)CC1 (racemic)
7 | 0.067 | 85 | Active | 58 | 3 | – | – | – | – | – | CCCS(=O)(=O)N1CC=C(c2ccc3c(c2)CC(C2CCN(c4ncc(C5CC5)cn4)CC2)O3)CC1 (racemic)
8 | 0.034 | 99 | Active | 47 | 46 | – | – | – | – | – | CCCS(=O)(=O)N1CC=C(c2ccc3c(c2)CC(C2CCN(c4ccc(C(F)(F)F)cn4)CC2)O3)CC1 (racemic)
9 | 0.082 | 107 | Active | 71 | 58 | – | – | – | – | – | CCCc1cnc(N2CCC(C3Cc4cc(C5=CCN(S(=O)(=O)CCC)CC5)ccc4O3)CC2)nc1 (racemic)
10 | 0.541 | 53 | – | – | – | – | – | – | – | – | CCCc1cnc(N2CCC(C3Cc4cc(-c5ccc(S(C)(=O)=O)cc5F)ccc4O3)CC2)nc1 (racemic)
11 | 0.544 | 74 | – | 82 | 44 | – | – | – | – | – | CCCc1cnc(N2CCC(C3Cc4cc(N5CCN(S(=O)(=O)CCC)CC5)ccc4O3)CC2)nc1 (racemic)
12 | 0.386 | 43 | – | 70 | 52 | – | – | – | – | – | CCCc1cnc(N2CCC(C3Cc4cc(C5CCN(S(=O)(=O)CCC)CC5)ccc4O3)CC2)nc1 (racemic)
13 | 0.005 | 123 | – | 87 | 78 | – | < 1 | permeable | Not Active | Not Active | CCCc1cnc(N2CCC(C3Cc4c(ccc(C5=CCN(S(=O)(=O)CCC)CC5)c4F)O3)CC2)nc1 (racemic)
14 | 0.062 | 93 | – | 97 | 74 | – | – | – | – | – | CCCc1cnc(N2CCC(C3Cc4cc(C5=CCN(S(=O)(=O)CCC)CC5)cc(F)c4O3)CC2)nc1 (racemic)
15 | 0.002 | 119 | – | 78 | 80 | – | < 1 | permeable | Not Active | Not Active | CCCc1cnc(N2CCC(C3Cc4c(F)c(C5=CCN(S(=O)(=O)CCC)CC5)cc(F)c4O3)CC2)nc1 (racemic)
16 | 0.07 | 48 | – | 68 | 52 | – | – | – | – | – | CCCc1cnc(N2CCC(C3(C)Cc4cc(C5=CCN(S(=O)(=O)CCC)CC5)ccc4O3)CC2)nc1 (racemic)
17 | 0.122 | 92 | – | 100 | 60 | – | – | – | – | – | CCCc1cnc(N2CCC(C3Cc4cc(C5=CCN(S(=O)(=O)CCCO)CC5)cc(F)c4O3)CC2)nc1 (racemic)
18 | 0.06 | 98 | – | 73 | 59 | – | – | – | – | – | CCCc1cnc(N2CCC(C3Cc4cc(C5=CCN(S(=O)(=O)CCCCO)CC5)cc(F)c4O3)CC2)nc1 (racemic)
19 | 0.016 | 86 | – | 89 | 82 | – | – | – | – | – | CCCc1cnc(N2CCC(C3Cc4c(F)c(C5=CCN(S(=O)(=O)CCCO)CC5)cc(F)c4O3)CC2)nc1 (racemic)
20 | 0.101 | 82 | – | 55 | 61 | – | – | – | – | – | CCCc1cnc(N2CCC(C3Cc4c(F)c(C5=CCN(S(=O)(=O)CCC(C)(C)O)CC5)cc(F)c4O3)CC2)nc1 (racemic)
21 | 0.078 | 78 | – | 72 | 42 | – | – | – | – | – | CCCc1cnc(N2CCC(C3(C)Cc4cc(C5=CCN(S(=O)(=O)CCCO)CC5)ccc4O3)CC2)nc1 (racemic)
22 | 0.028 | 67 | – | 67 | 70 | – | – | – | – | – | CCCc1cnc(N2CCC(C3(C)Cc4cc(C5=CCN(S(=O)(=O)CCCCO)CC5)ccc4O3)CC2)nc1 (racemic)
